Reference: publication PMC7115694 (European Journal of Medicinal Chemistry, 2010)

Experiments:
Type in all cases: cell-based
[1] = tested on: Herpes simplex virus-1 (KOS); assay: microbe, parasite or virus in culture; conditions: Human alphaherpesvirus 1, HEL, read-out: EC50 Herpes simplex virus-1 (KOS)
[2] = tested on: Vesicular stomatitis virus; assay: microbe, parasite or virus in culture; conditions: HEL, read-out: EC50 Vesicular stomatitis virus
[3] = tested on: Herpes simplex virus-2 (G); assay: microbe, parasite or virus in culture; conditions: Human alphaherpesvirus 2, HEL, read-out: EC50 Herpes simplex virus-2 (G)
Vaccinia virus = assay: microbe, parasite or virus in culture; conditions: Orthopoxvirus vaccinia, HEL, read-out: EC50 Vaccinia virus
Escherichia coli = assay: MIC by tube dilution method; conditions: observed, E. coli, 37 °C 24 h
Outline: (§1)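 Test compound is diluted in double strength nutrient broth (I.P.) by tube dilution, with ciprofloxacin as reference. Samples incubated at 37 °C for 24 h. MIC is the lowest concentration inhibiting microbial growth, transformed into pMIC for analysis.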

Feline Herpes virus = assay: organism not typed; conditions: CRFK, read-out: EC50 Feline Corona Virus
Reovirus-1 = assay: organism not typed; conditions: Vero, read-out: EC50 Reovirus-1
HeLa cells = assay: Cytotoxicity in uninfected cell cultures; conditions: cell morphology
Outline: (§2)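 Uninfected cell cultures are exposed to serial dilutions of test compound in parallel with the virus cytopathicity assays. Cells are examined microscopically. Minimum cytotoxic concentration is the lowest concentration causing a microscopically detectable alteration of normal cell morphology.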

B. subtilis = assay: Minimum bactericidal concentration; conditions: static when MBC 3-fold higher than MIC
Vero cells = assay: Cytotoxicity in uninfected cell cultures; conditions: cell morphology
Outline: as §2

Para-influenza-3 virus = assay: organism not typed; conditions: Vero, read-out: EC50 Para-influenza-3 virus
C. albicans and A. niger = assay: Average antifungal activity; conditions: average antifungal activity (pMICca + pMICan)/2
S. aureus = assay: Minimum bactericidal concentration; conditions: static when MBC 3-fold higher than MIC
HEL cells = assay: Cytotoxicity in uninfected cell cultures; conditions: microscopically detectable alteration of cell morphology
Outline: as §2

Staphylococcus aureus = assay: MIC by tube dilution method; conditions: observed, S. aureus, 37 °C 24 h
[4] = tested on: S. aureus, B. subtilis and E. coli; assay: Average antibacterial activity; conditions: average antibacterial activity (pMICsa + pMICbs + pMICec)/3
Aspergillus niger = assay: MIC by tube dilution method; conditions: observed, A. niger, 25 °C 7 d
Candida albicans = assay: MIC by tube dilution method; conditions: observed, C. albicans, 37 °C 48 h
[5] = tested on: S. aureus, B. subtilis, E. coli, C. albicans and A. niger; assay: Average antimicrobial activity; conditions: mean of five pMIC values
Bacillus subtilis = assay: MIC by tube dilution method; conditions: observed, B. subtilis, 37 °C 24 h
Outline: as §1

Sindbis virus = assay: microbe, parasite or virus in culture; conditions: Vero, read-out: EC50 Sindbis virus

Row | Structure (SMILES) | EC50 [2] [µM] | EC50 (Vaccinia virus) [µM] | pMICec (Escherichia coli) | EC50 (Feline Herpes virus) [µg/mL] | EC50 (Reovirus-1) [µg/mL] | Cytotoxicity Minimum cytotoxic concentration (HeLa cells) | Minimum cytotoxic concentration (Vero cells) | EC50 (Para-influenza-3 virus) | pMICaf (C. albicans and A. niger) | Minimum cytotoxic concentration (HEL cells) | pMICsa (Staphylococcus aureus) | pMICab [4] | pMICan (Aspergillus niger) | pMICca (Candida albicans) | pMICam [5] | pMICbs (Bacillus subtilis) | further results
1 | Nc1ccn(C[C@@H](CO)OCP(=O)(O)O)c(=O)n1 [Cidofovir] | > 250 | > 250 |  |  |  |  |  |  |  |  |  |  |  |  |  |  | EC50 [1]: 0.4 µM; EC50 [3]: 0.2 µM
2 | CCCCC(=O)n1c(-c2ccc(S(=O)(=O)O)cc2)nc2ccccc21 [Compound 17] |  |  | 1.76 | > 100 | > 100 | >100 µg/mL | >100 µg/mL | > 100 µg/mL | 1.31 | >100 µg/mL | 1.76 | 1.76 | 1.16 | 1.46 | 1.58 | 1.76 | bacteriostatic/bactericidal action against B. subtilis (B. subtilis): active bacteriocidal agents; bacteriostatic/bactericidal action against S. aureus (S. aureus): active bacteriocidal agents
3 | Cc1ccccc1C(=O)n1c(-c2ccc(S(=O)(=O)O)cc2)nc2ccccc21 [Compound 10] |  |  | 2.10 | > 100 | > 100 | >100 µg/mL | >100 µg/mL | > 100 µg/mL | 1.35 | >100 µg/mL | 2.10 | 2.10 | 1.20 | 1.50 | 1.80 | 2.10 | bacteriostatic/bactericidal action against S. aureus (S. aureus): active bacteriocidal agents
4 | Cc1ccc(C(=O)n2c(-c3ccc(S(=O)(=O)O)cc3)nc3ccccc32)cc1 [Compound 11] |  |  | 2.10 | > 100 | > 100 | >100 µg/mL | >100 µg/mL | > 100 µg/mL | 1.20 | >100 µg/mL | 2.10 | 2.05 | 0.89 | 1.50 | 1.71 | 1.95 | bacteriostatic/bactericidal action against B. subtilis (B. subtilis): active bacteriocidal agents
5 | Nc1nc(O)c2ncn(COC(CO)CO)c2n1 [Ganciclovir] | > 100 | > 100 |  |  |  |  |  |  |  | >100 µM |  |  |  |  |  |  | EC50 [1]: 0.03 µM; EC50 [3]: 0.03 µM
6 | COc1ccc(C(=O)n2c(-c3ccc(S(=O)(=O)O)cc3)nc3ccccc32)cc1 [Compound 8] |  |  | 2.12 | > 100 | > 100 | >100 µg/mL | >100 µg/mL | > 100 µg/mL | 1.36 | >100 µg/mL | 2.12 | 2.12 | 1.21 | 1.51 | 1.82 | 2.12 | 
7 | CCCCCCCCCCCCCCCC(=O)n1c(-c2ccc(S(=O)(=O)O)cc2)nc2ccccc21 [Compound 19] |  |  | 1.61 | > 100 | > 100 | >100 µg/mL | >100 µg/mL | > 100 µg/mL | 1.61 | >100 µg/mL | 2.23 | 2.02 | 1.61 | 1.61 | 1.86 | 2.23 | 
8 | O=C(c1ccc(Cl)cc1)n1c(-c2ccc(S(=O)(=O)O)cc2)nc2ccccc21 [Compound 5] |  |  | 2.42 | > 100 | > 100 | >100 µg/mL | >100 µg/mL | > 100 µg/mL | 1.37 | >100 µg/mL | 2.12 | 2.22 | 1.22 | 1.52 | 1.88 | 2.13 | 
9 | O=C(c1cccnc1)n1c(-c2ccc(S(=O)(=O)O)cc2)nc2ccccc21 [Compound 15] |  |  | 2.39 | > 100 | > 100 | >100 µg/mL | >100 µg/mL | > 100 µg/mL | 1.62 | >100 µg/mL | 2.13 | 2.22 | 1.48 | 1.75 | 1.98 | 2.13 | 
10 | O=c1[nH]c(=O)n([C@H]2C[C@H](O)[C@@H](CO)O2)cc1/C=C/Br [Brivudin] | > 250 | 112 |  |  |  |  |  |  |  |  |  |  |  |  |  |  | 
11 | Cc1ccc(S(=O)(=O)n2c(-c3ccc(S(=O)(=O)O)cc3)nc3ccccc32)cc1 [Compound 20] |  |  | 1.54 | > 100 | > 100 | >100 µg/mL | >100 µg/mL | > 100 µg/mL | 1.39 | >100 µg/mL | 1.84 | 1.74 | 1.23 | 1.54 | 1.60 | 1.84 | EC50 (Sindbis virus): > 100 µg/mL
12 | NC(=O)c1ncn([C@@H]2O[C@H](CO)[C@@H](O)[C@H]2O)n1 [Ribavirin] | > 250 | 10 |  |  |  | >250 µM | >250 µM | 95 µM |  | >250 µM |  |  |  |  |  |  | EC50 [1]: 1 µM; EC50 [3]: 2 µM; EC50 (Sindbis virus): > 250 µM
13 | O=C(c1ccccc1)n1c(-c2ccc(S(=O)(=O)O)cc2)nc2ccccc21 [Compound 2] |  |  | 2.12 | > 100 | > 100 | >100 µg/mL | >100 µg/mL | > 100 µg/mL | 1.63 | >100 µg/mL | 2.08 | 2.11 | 1.48 | 1.78 | 1.92 | 2.12 | 
